Rows were chosen to be rich in hits. Some 3.6% of all compounds tested hit in one or more screens of this group.
NadD inh: NadD (S. aureus) enzyme inhibition; purified NadD enzyme, colorimetric absorbance read-out; inhibition, % at 20 µM; actives 0.78% (n = 360,000); in the data active means inhibition above about 26%
ATG4B inhibitor: blocks human ATG4B protease cleavage of LC3 substrate; Q9Y4P1; ATG4B cleavage of LC3-PLA2, NBD-HPC fluorescence, 1 h; inhibition, % at 8.33 µM; actives 0.51% (n = 340,000); in the data active means inhibition above about 40%
Target sequence (Q9Y4P1 whole entry, looked up): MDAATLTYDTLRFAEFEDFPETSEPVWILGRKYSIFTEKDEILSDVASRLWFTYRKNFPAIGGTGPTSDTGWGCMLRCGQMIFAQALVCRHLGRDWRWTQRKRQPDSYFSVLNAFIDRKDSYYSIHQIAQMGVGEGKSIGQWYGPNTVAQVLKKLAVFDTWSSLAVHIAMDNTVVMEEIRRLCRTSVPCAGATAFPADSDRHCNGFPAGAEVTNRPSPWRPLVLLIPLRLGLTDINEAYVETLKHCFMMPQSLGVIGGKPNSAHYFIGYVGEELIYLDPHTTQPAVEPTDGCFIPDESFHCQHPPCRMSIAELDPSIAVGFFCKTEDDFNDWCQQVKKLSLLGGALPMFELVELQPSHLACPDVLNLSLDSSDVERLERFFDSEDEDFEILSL
UCH37 inh: blocks the human deubiquitinase UCH37; Q9Y5K5; purified proteasome/UCH37, Ub-AMC cleavage fluorescence; inhibition, % (no concentration beside the values); actives 0.33% (n = 330,000); AID 588478;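 active means mean inhibition over replicate wells above about 20%, limit read from the data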;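 further: 0% = compound-free wells with enzyme and 100% = wells lacking proteasome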
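Material: Human UCH37 enzyme supplied as purified proteasome complex | Schedule: 30 min compound-proteasome preincubation then 25 min substrate reaction, room temperature | Detection: AMC fluorescence from Ub-AMC cleavage, excitation 355 nm, emission 460 nm | Benchmarks: Wells without proteasome as full block, compound-free enzyme plus substrate as uninhibited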
GRIN3A LBD mod: modulates the human NR3A ligand-binding domain; NR3A LBD differential scanning fluorimetry, Tm shift; 0% = protein alone, 100% = glycine-bound protein; Tm shift relative to glycine control, % at 25 µM; actives 2.5% (n = 340,000); AID 1259313;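 active means melting temperature shift of at least 10% of the positive control shift, at one fixed dose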
SENP1 FRET inh: SENP1 (human) catalytic domain inhibition. inhibition, % at 10 µM. actives 0.21% (n = 360,000). AID 624204. recombinant SENP1 catalytic domain, CyPet-SUMO1-YPet FRET cleavage. Q9P0U3;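 active means inhibition at least 30% at 10 µM, raw YFP signal under a set limit, fluorescence ratio 0.5 to 1.5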;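 further: 0% = enzyme with DMSO and 100% = no enzyme wells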
Target sequence (Q9P0U3 419-644 limits assumed): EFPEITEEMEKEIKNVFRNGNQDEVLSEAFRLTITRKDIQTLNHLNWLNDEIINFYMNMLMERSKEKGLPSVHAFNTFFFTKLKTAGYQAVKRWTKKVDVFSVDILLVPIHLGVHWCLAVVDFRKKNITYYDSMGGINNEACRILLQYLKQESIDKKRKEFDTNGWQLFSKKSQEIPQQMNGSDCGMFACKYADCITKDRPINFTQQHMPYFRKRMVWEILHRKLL
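Test system: recombinant human SENP1 catalytic domain, His6-tagged / Medium: pH 8 Tris buffer with EDTA, NaCl, BME, BSA, NP40, catalase / Also added: SUMO1 FRET substrate flanked by Cypet and Ypet, 25 nM / Times: 50 min reaction at room temperature / Signal: FRET, CFP and YFP emission / Control set: no-enzyme low control and enzyme-plus-DMSO high control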
Numbers without * were called inactive; · = not tested or not shown.

SMILES	NadD inh	ATG4B inhibitor	UCH37 inh	GRIN3A LBD mod	SENP1 FRET inh
CNC(=O)N(O)C1N(N=Cc2ccccc2OC)C(=S)SC1(C)C (stereo not given)	·	·	10	·	·
CCC1(C)CC(C(CC(=O)O)c2ccc(C)cc2)CCO1 (stereo not given)	-1	-5	4	11*	0
ON=Cc1cccnc1Sc1ccccc1	·	·	0	·	·
O=C(Nc1ccc2c(c1)oc1ccccc12)c1ccc(Br)o1	0	-5	1	29*	0
Cn1cccc1CC(=O)NN=Cc1ccc([N+](=O)[O-])cc1	·	·	9	·	·
COc1cccc(NC(=O)c2ccc3c(c2)OCCO3)c1	-4	-1	6	12*	1
Cc1ccc(-c2csc(NC(=O)c3cccc([N+](=O)[O-])c3)n2)cc1	7	-4	1	25*	3
O=C(NN=Cc1ccc([N+](=O)[O-])o1)c1cn2ccc3ccccc3c2n1	·	·	2	·	·
Cc1c(Nc2nc3ccccc3nc2NS(=O)(=O)c2cccc(Cl)c2)c(=O)n(-c2ccccc2)n1C	11	4	2	-7	-5
CC(=O)Nc1nc(C)c(-c2csc(Nc3cccc([N+](=O)[O-])c3)n2)s1	27	-18	5	1	6
CC(=O)Nc1ccc(C=NNc2ccc([N+](=O)[O-])cc2S(=O)(=O)Nc2ccccc2C(=O)O)cc1	14	34	9	29*	-19
Cc1ccc(C(=O)Nc2nc(-c3ccccn3)cs2)s1	1	-8	3	8	-6
CC(C)C1Nc2ccc(C(=O)NC3CCCCC3)cc2NC1=O (stereo not given)	-5	0	0	-2	0
CCCCCCOc1ccc(NC(=O)CC2C(=O)N(CC)C(=S)N2Cc2ccco2)cc1 (stereo not given)	-2	36	4	16*	1
Cc1ccc2nc(NC(=O)Cc3cccs3)sc2c1	-4	-1	-2	-6	0
O=C(Cc1ccccc1)Nc1ccc(C(=O)NCC2COc3ccccc3O2)cc1 (stereo not given)	-6	-4	-1	22*	0
COc1ccccc1C=NNC(=O)c1cccc(OC(F)(F)C(F)F)c1	·	·	-2	·	·
CCOc1cc(C=NNC(=O)OC(C)(C)C)ccc1OC(=O)c1ccco1	·	·	-1	·	·
CCOc1ccc(C=NOCC(=O)Nc2cc(C)on2)cc1	·	·	2	·	·
CC(=NNc1cc(C)nc(NCc2ccccc2)n1)c1cccc([N+](=O)[O-])c1	·	·	9	·	·
Cc1cc(C(=O)OCC(=O)NC2CCCC2)c2ccccc2n1	-1	-1	-2	4	3
Cc1ccc(OCC(O)Cn2c(NCCc3ccccc3)nc3c2c(=O)[nH]c(=O)n3C)cc1 (stereo not given)	-5	3	4	11*	2
O=S(=O)(NCC(c1cccs1)N1CCc2ccccc2C1)c1ccccc1 (stereo not given)	-2	3	2	14*	1
Cc1cc(C)nc(N=C(N)Nc2cc([N+](=O)[O-])ccc2C)n1	·	·	-1	·	·
O=C(NN=Cc1ccc(N2CCCC2)c([N+](=O)[O-])c1)c1cccnc1	·	·	21*	·	·
SMILES	NadD inh	ATG4B inhibitor	UCH37 inh	GRIN3A LBD mod	SENP1 FRET inh
Cc1cccc(NC(=O)NCCc2c[nH]c3ccccc23)c1	-9	-4	2	8	-1
O=Cc1cn(CC(=O)Nc2ccc3c(c2)OCO3)c2ccccc12	4	-4	1	-1	0
CC(=O)Nc1ccc(/C=C/c2ccc3c([N+](=O)[O-])cccc3n2)cc1	-7	2	2	-1	0
CCOC(=O)N1CCN(C(=O)c2cc(COc3cccc(C(F)(F)F)c3)on2)CC1	-2	4	-3	25*	2
CCOC(=O)N1CCN(C(=O)c2ccc3c(=O)n4c(nc3c2)CCCCC4)CC1	·	-12	29*	-2	·
C=CCNC(=S)NN=Cc1ccc(C)s1	·	·	6	·	·
CC(=NNC(=O)c1nnn(-c2nonc2N)c1-c1ccc(Cl)c(Cl)c1)c1ccncc1	·	·	2	·	·
Cc1ccc(C(=O)Nc2ccc3nc(C)sc3c2)s1	-3	-7	1	5	1
C#CCOCCOCCOCCNc1nc(N2CCN(C(=O)CCCCCCCCCCNC(=O)Cn3cc(CCCCCN)nn3)CC2)nc(N2CCN(C(=O)CCCCCCCCCCNC(=O)[C@H](CO)n3cc(CCCCCN)nn3)CC2)n1	14	7	2	6	-1
Cc1cc2[nH]c3c4ccccc4nc(C)c3c2cc1C	15	-8	·	10*	-31
Cc1ccc2nc(-c3ccc(NS(=O)(=O)c4ccc(F)c(F)c4)cc3)sc2c1	-5	8	-183	36*	-26
CCC(/C=C1\Sc2ccc(OC)cc2N1CC)=C\c1sc2ccc(OC)cc2[n+]1CCCS(=O)(=O)[O-]	5	-10	9	0	-27
CC(C)CN=Cc1c(O)c([N+](=O)[O-])cc2oc3c(c12)CCCC3	13	22	10	-5	32*
CCOc1ccc(C=NNC(=O)c2cc(-c3ccco3)nc3ccccc23)cc1	·	·	-191	·	·
CCOc1ccc(N2C(=O)CC(N3CCC(NC(=O)Nc4ccccc4)CC3)C2=O)cc1 (stereo not given)	2	4	6	14*	1
Cc1cc(C)c(S(=O)(=O)/N=C2/C=C(Sc3ncn[nH]3)C(=O)c3ccccc32)cc1C	90*	-18	·	-28	8
O=c1[nH]ncc2c3ccccc3n(Cc3ccc(F)cc3)c12	-2	-3	5	-4	1
Cc1ccc(NS(=O)(=O)c2ccc(NC(=O)c3cccs3)cc2)cc1	3	-7	-1	20*	-1
CC(ON=Cc1ccc(OC(F)F)cc1)C(=O)Nc1cccc(S(=O)(=O)N2CCOCC2)c1 (stereo not given)	·	·	5	·	·
CCNC(=S)N1CCn2c(nc3ccccc32)C1	-2	4	3	12*	-3
Nc1nonc1-n1nnc(C(=O)NN=Cc2cc(Cl)ccc2O)c1CN1CCCCCC1	·	·	3	·	·
COc1ccc2nc(NC(=O)c3ccc(NS(=O)(=O)c4cccs4)cc3)sc2c1	5	0	-45	25*	-1
NC(CSc1nc(-c2ccccc2)c(-c2ccccc2)o1)=NO	·	·	0	·	·
Cc1ccc(-c2ccc([C@H]3[C@H]4C=CC[C@@H](C)[C@@H]4C(=O)N3Cc3ccccc3)c(F)c2)cc1	-1	-5	-1	13*	-2
CC(C)Oc1ccc(C=NNC(N)=S)cc1	·	·	4	·	·
CC(=O)Nc1csc2ccccc12	-8	0	-1	-1	0
CCC(=O)Nc1ccc(Br)cn1	-6	8	4	233*	0
Cc1ccc(C(=O)Nc2nnc(CC(=O)NN=Cc3ccncc3)s2)cc1	·	·	2	·	·
COc1ccc(C=NNC(=O)CCn2nnc3ccccc32)cc1	·	·	4	·	·
N=C1/C(=C\c2ccc(OC(=O)c3ccc(F)cc3)cc2)C(=O)N=C2SC(N3CCCC3)=NN12	51*	3	2	-14	-11
